# Source: ChEMBL document CHEMBL1125279, “Neurochemistry of aging. 2. Design, synthesis, and biological evaluation of halomethyl analogues of choline with high affinity choline transport inhibitory activity” (J Med Chem, 1991)
# Legend:
# Format in all cases: functional
# Rattus norvegicus = organism: Rattus norvegicus; assay: Concentration required to inhibit 50% of the transport of [3H]choline into synaptosomes, using rat hippocampal synaptosomes.; settings: Hippocampus
# Method in brief: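 Rat hippocampus dissected on ice, homogenized in 0.32 M sucrose; P2 pellet (12000g, 20 min) resuspended in sucrose. Synaptosomes incubated with [3H]choline and increasing inhibitor concentrations, 8 min at 30 °C; filtered, washed three times, lysed in water, tritium counted. High-affinity uptake = standard-medium minus sodium-free accumulation, per mg protein (Lowry); IC50 from percent inhibition.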
# Cavia porcellus [1] = organism: Cavia porcellus; assay: Relative potency with respect to choline in isolated guinea pig ileum preparations.
# Cavia porcellus [2] = organism: Cavia porcellus; assay: Relative potency with respect to acetylcholine in isolated guinea pig ileum preparations.
# Method in brief: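 Guinea pig ileum segment in Tyrode's solution (NaCl 137 mM, KCl 2.68 mM, MgCl2 1.05 mM, CaCl2 1.80 mM, NaH2PO4 0.42 mM, NaHCO3 11.90 mM, glucose 5.55 mM), contents flushed. Contractions to 3–7 concentrations recorded by polygraph and compared against concentration responses to acetylcholine and choline.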
IC50 (Rattus norvegicus),SMILES,Relative potency (Cavia porcellus [1]),Relative potency (Cavia porcellus [2])
0.49 µM,C[N+](C)(CI)CCO.[I-],0.33,
78 µM,C[N+]1(C)CCOC1.[Br-],4.25,
0.92 µM,C[N+](C)(CCl)CCO.[I-],0.13,
,CC(=O)OCC[N+](C)(C)CBr.[Br-],,0.05
,CC(=O)OCC[N+](C)(C)CI.[I-],,0.11
56 µM,CC(O)C[N+](C)(C)CBr.[Br-] (stereo unspecified),0.04,
,CC(=O)OC(C)C[N+](C)(C)CI.[I-] (stereo unspecified),,0.02
50 µM,CC(O)C[N+](C)(C)CI.[I-] (stereo unspecified),0.1,
200 µM,CC1C[N+](C)(C)CO1.[Br-] (stereo unspecified),2,
,CC(=O)OCC[N+](C)(C)CCl.[I-],,0.09
,CC(=O)OCC[N+](C)(C)C.[I-] [ACETYLCHOLINE IODIDE],,1
130 µM,CC(O)C[N+](C)(C)CCl.[I-] (stereo unspecified),0.05,
0.87 µM,C[N+](C)(CBr)CCO.[Br-],0.14,
